ChEMBL document CHEMBL2157880, “Synthesis, antimycobacterial and antibacterial activity of ciprofloxacin derivatives containing a N-substituted benzyl moiety” (2012)
In brackets after ≈: the same amount, converted by molar mass.

Columns and labels:
Format in all cases: functional
Escherichia coli [1] = test: Antibacterial activity against extended spectrum beta-lactamases producing Escherichia coli 10-4 after 18 to 24 hrs by NCCLS method
In short: (§1)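 Standard NCCLS (M100-S11) MIC testing against Gram-positive and Gram-negative strains. Plates were incubated at 35 °C for 18–24 h. The MIC was read as the lowest concentration giving complete inhibition of visible bacterial growth.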

Escherichia coli [2] = test: Antibacterial activity against Escherichia coli 10-1 after 18 to 24 hrs by NCCLS method; in short: as §1
Enterococcus faecalis [3] = test: Antibacterial activity against Enterococcus faecalis 10-5 after 18 to 24 hrs by NCCLS method; in short: as §1
Pseudomonas aeruginosa [4] = test: Antibacterial activity against Pseudomonas aeruginosa 10-15 after 18 to 24 hrs by NCCLS method; in short: as §1
Staphylococcus aureus [5] = test: Antibacterial activity against methicillin-resistant Staphylococcus aureus 10-15 after 18 to 24 hrs by NCCLS method
In short: (§2)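 Incubated at 35 °C for 18–24 h under NCCLS (M100-S11) standards. MIC was read as the lowest concentration giving complete inhibition of visible bacterial growth.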

Staphylococcus aureus [6] = test: Antibacterial activity against methicillin-resistant Staphylococcus aureus 10-11 after 18 to 24 hrs by NCCLS method; in short: as §2
Enterococcus faecalis [7] = test: Antibacterial activity against Enterococcus faecalis 10-7 after 18 to 24 hrs by NCCLS method; in short: as §1
[8] = test system: Mycobacterium tuberculosis; test: Antimycobacterial activity against Mycobacterium tuberculosis H37Rv ATCC 27294 by microplate alamar blue assay
In short: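 Microplate Alamar Blue fluorescence assay on strain H37Rv ATCC 27294. MIC was the lowest concentration cutting fluorescence by ≥90% against the mean of replicate bacterium-only controls.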

Enterococcus faecium [9] = test: Antibacterial activity against Enterococcus faecium 10-9 after 18 to 24 hrs by NCCLS method; in short: as §1
Staphylococcus aureus [10] = test: Antibacterial activity against methicillin-resistant Staphylococcus aureus 10-13 after 18 to 24 hrs by NCCLS method; in short: as §2
Escherichia coli [11] = test: Antibacterial activity against Escherichia coli ATCC 25922 after 18 to 24 hrs by NCCLS method; in short: as §1
Pseudomonas aeruginosa [12] = test: Antibacterial activity against Pseudomonas aeruginosa 10-18 after 18 to 24 hrs by NCCLS method; in short: as §1
Staphylococcus aureus [13] = test: Antibacterial activity against methicillin-sensitive Staphylococcus aureus 10-14 after 18 to 24 hrs by NCCLS method; in short: as §1
[14] = test system: Staphylococcus epidermidis; test: Antibacterial activity against methicillin-resistant Staphylococcus epidermidis 10-10 after 18 to 24 hrs by NCCLS method; in short: as §2
Escherichia coli [15] = test: Antibacterial activity against Escherichia coli 10-3 after 18 to 24 hrs by NCCLS method; in short: as §1
Escherichia coli [16] = test: Antibacterial activity against extended spectrum beta-lactamases producing Escherichia coli 10-3 after 18 to 24 hrs by NCCLS method; in short: as §1
Pseudomonas aeruginosa [17] = test: Antibacterial activity against Pseudomonas aeruginosa 10-9 after 18 to 24 hrs by NCCLS method; in short: as §1
Enterococcus faecalis [18] = test: Antibacterial activity against Enterococcus faecalis 10-6 after 18 to 24 hrs by NCCLS method; in short: as §1
Staphylococcus aureus [19] = test: Antibacterial activity against Staphylococcus aureus ATCC 2592 after 18 to 24 hrs by NCCLS method; in short: as §1
Klebsiella pneumoniae [20] = test: Antibacterial activity against extended spectrum beta-lactamases producing Klebsiella pneumoniae 10-3 after 18 to 24 hrs by NCCLS method; in short: as §1
Escherichia coli [21] = test: Antibacterial activity against extended spectrum beta-lactamases producing Escherichia coli 10-2 after 18 to 24 hrs by NCCLS method; in short: as §1
Klebsiella pneumoniae [22] = test: Antibacterial activity against extended spectrum beta-lactamases producing Klebsiella pneumoniae 10-2 after 18 to 24 hrs by NCCLS method; in short: as §1
Klebsiella pneumoniae [23] = test: Antibacterial activity against extended spectrum beta-lactamases producing Klebsiella pneumoniae 10-1 after 18 to 24 hrs by NCCLS method; in short: as §1
Enterococcus faecium [24] = test: Antibacterial activity against Enterococcus faecium 10-6 after 18 to 24 hrs by NCCLS method; in short: as §1
Klebsiella pneumoniae [25] = test: Antibacterial activity against Klebsiella pneumoniae 10-4 after 18 to 24 hrs by NCCLS method; in short: as §1
[26] = test system: Staphylococcus epidermidis; test: Antibacterial activity against methicillin-sensitive Staphylococcus epidermidis 10-11 after 18 to 24 hrs by NCCLS method; in short: as §1
Staphylococcus aureus [27] = test: Antibacterial activity against methicillin-sensitive Staphylococcus aureus 10-11 after 18 to 24 hrs by NCCLS method; in short: as §1
[28] = test system: Staphylococcus epidermidis; test: Antibacterial activity against methicillin-resistant Staphylococcus epidermidis 10-13 after 18 to 24 hrs by NCCLS method; in short: as §2
Streptococcus pneumoniae [29] = test: Antibacterial activity against Streptococcus pneumoniae 10-1 after 18 to 24 hrs by NCCLS method; in short: as §1
Klebsiella pneumoniae [30] = test: Antibacterial activity against Klebsiella pneumoniae 10-2 after 18 to 24 hrs by NCCLS method; in short: as §1
Klebsiella pneumoniae [31] = test: Antibacterial activity against Klebsiella pneumoniae 10-3 after 18 to 24 hrs by NCCLS method; in short: as §1
Pseudomonas aeruginosa [32] = test: Antibacterial activity against Pseudomonas aeruginosa 10-12 after 18 to 24 hrs by NCCLS method; in short: as §1
Staphylococcus aureus [33] = test: Antibacterial activity against methicillin-sensitive Staphylococcus aureus 10-13 after 18 to 24 hrs by NCCLS method; in short: as §1
Streptococcus pneumoniae [34] = test: Antibacterial activity against Streptococcus pneumoniae 10-6 after 18 to 24 hrs by NCCLS method; in short: as §1
Escherichia coli [35] = test: Antibacterial activity against Escherichia coli 10-2 after 18 to 24 hrs by NCCLS method; in short: as §1
Pseudomonas aeruginosa [36] = test: Antibacterial activity against Pseudomonas aeruginosa 10-5 after 18 to 24 hrs by NCCLS method; in short: as §1
Pseudomonas aeruginosa [37] = test: Antibacterial activity against Pseudomonas aeruginosa 10-20 after 18 to 24 hrs by NCCLS method; in short: as §1
[38] = test system: Staphylococcus epidermidis; test: Antibacterial activity against methicillin-sensitive Staphylococcus epidermidis 10-15 after 18 to 24 hrs by NCCLS method; in short: as §2

SMILES	MIC (Escherichia coli [1]) [µg/mL]	MIC (Escherichia coli [2]) [µg/mL]	MIC (Enterococcus faecalis [3]) [µg/mL]	MIC (Pseudomonas aeruginosa [4]) [µg/mL]	MIC (Staphylococcus aureus [5]) [µg/mL]	MIC (Staphylococcus aureus [6]) [µg/mL]	MIC (Enterococcus faecalis [7]) [µg/mL]	MIC [8] [µg/mL]	MIC (Enterococcus faecium [9]) [µg/mL]	MIC (Staphylococcus aureus [10]) [µg/mL]	MIC (Escherichia coli [11]) [µg/mL]	MIC (Pseudomonas aeruginosa [12]) [µg/mL]	MIC (Staphylococcus aureus [13]) [µg/mL]	MIC [14] [µg/mL]	MIC (Escherichia coli [15]) [µg/mL]	MIC (Escherichia coli [16]) [µg/mL]	MIC (Pseudomonas aeruginosa [17]) [µg/mL]	MIC (Enterococcus faecalis [18]) [µg/mL]	MIC (Staphylococcus aureus [19]) [µg/mL]	MIC (Klebsiella pneumoniae [20]) [µg/mL]	other results
COc1ccc(CN2CCN(c3cc4c(cc3F)c(=O)c(C(=O)O)cn4C3CC3)CC2)c(OC)c1OC	64 (≈ 125 µM)	> 128	16 (≈ 31.3 µM)	32 (≈ 62.6 µM)	16 (≈ 31.3 µM)	16 (≈ 31.3 µM)	64 (≈ 125 µM)	16 (≈ 31.3 µM)	32 (≈ 62.6 µM)	64 (≈ 125 µM)	0.5 (≈ 0.977 µM)	64 (≈ 125 µM)	0.125 (≈ 0.244 µM)	64 (≈ 125 µM)	64 (≈ 125 µM)	> 128	32 (≈ 62.6 µM)	> 128	0.5 (≈ 0.977 µM)	> 128	MIC (Escherichia coli [21]): > 128 µg/mL; MIC (Klebsiella pneumoniae [22]): > 128 µg/mL; MIC (Klebsiella pneumoniae [23]): > 128 µg/mL; MIC (Enterococcus faecium [24]): 8 µg/mL (≈ 15.6 µM); MIC (Klebsiella pneumoniae [25]): > 128 µg/mL; MIC [26]: 0.25 µg/mL (≈ 0.489 µM); MIC (Staphylococcus aureus [27]): 0.125 µg/mL (≈ 0.244 µM); MIC [28]: 64 µg/mL (≈ 125 µM); MIC (Streptococcus pneumoniae [29]): 8 µg/mL (≈ 15.6 µM); MIC (Klebsiella pneumoniae [30]): > 128 µg/mL; MIC (Klebsiella pneumoniae [31]): 16 µg/mL (≈ 31.3 µM); MIC (Pseudomonas aeruginosa [32]): 64 µg/mL (≈ 125 µM); MIC (Staphylococcus aureus [33]): 0.25 µg/mL (≈ 0.489 µM); MIC (Streptococcus pneumoniae [34]): 64 µg/mL (≈ 125 µM); MIC (Escherichia coli [35]): 16 µg/mL (≈ 31.3 µM); MIC (Pseudomonas aeruginosa [36]): 32 µg/mL (≈ 62.6 µM); MIC (Pseudomonas aeruginosa [37]): 32 µg/mL (≈ 62.6 µM); MIC [38]: 16 µg/mL (≈ 31.3 µM)
COc1cc(Br)c(CN2CCN(c3cc4c(cc3F)c(=O)c(C(=O)O)cn4C3CC3)CC2)cc1OC	> 128	> 128	> 128	16 (≈ 28.6 µM)	32 (≈ 57.1 µM)	32 (≈ 57.1 µM)	> 128	> 32	> 128	32 (≈ 57.1 µM)	0.25 (≈ 0.446 µM)	8 (≈ 14.3 µM)	4 (≈ 7.14 µM)	> 128	> 128	> 128	8 (≈ 14.3 µM)	> 128	2 (≈ 3.57 µM)	> 128	MIC (Escherichia coli [21]): > 128 µg/mL; MIC (Klebsiella pneumoniae [22]): > 128 µg/mL; MIC (Klebsiella pneumoniae [23]): > 128 µg/mL; MIC (Enterococcus faecium [24]): 8 µg/mL (≈ 14.3 µM); MIC (Klebsiella pneumoniae [25]): > 128 µg/mL; MIC [26]: 8 µg/mL (≈ 14.3 µM); MIC (Staphylococcus aureus [27]): 4 µg/mL (≈ 7.14 µM); MIC [28]: 32 µg/mL (≈ 57.1 µM); MIC (Streptococcus pneumoniae [29]): 8 µg/mL (≈ 14.3 µM); MIC (Klebsiella pneumoniae [30]): > 128 µg/mL; MIC (Klebsiella pneumoniae [31]): 8 µg/mL (≈ 14.3 µM); MIC (Pseudomonas aeruginosa [32]): 8 µg/mL (≈ 14.3 µM); MIC (Staphylococcus aureus [33]): 4 µg/mL (≈ 7.14 µM); MIC (Streptococcus pneumoniae [34]): > 128 µg/mL; MIC (Escherichia coli [35]): > 128 µg/mL; MIC (Pseudomonas aeruginosa [36]): 8 µg/mL (≈ 14.3 µM); MIC (Pseudomonas aeruginosa [37]): 16 µg/mL (≈ 28.6 µM); MIC [38]: > 128 µg/mL
